Five compounds from ChEMBL document CHEMBL3526007, “The inactivation of human CYP2E1 by phenethyl isothiocyanate, a naturally occurring chemopreventive agent, and its oxidative bioactivation” (Drug Metab Dispos, 2013) can be followed below.

Structures are written as SMILES.

Assay type in all cases: ADME
Data set [1] has as its target T1, Cytochrome P450 2E1 (Homo sapiens, UniProt P05181). Put plainly: Drug level assessed as human CYP2E1-mediated compound formation using 50 uM phenethylisothiocyanate in presence of reductase and NADPH after 30 mins by LC-MS/MS method. Conditions: recombinant enzyme, 0.5 h; call rule not given here. The method in brief:
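Recombinant human CYP2E1 (1 µM) with reductase (1 µM) reconstituted in DLPC (100 µg/ml), preincubated with 2 mM GSH. PEITC added to a final 50 µM with NADPH at a final 1.2 mM, then incubated 30 min at 30°C. Controls lacked NADPH. Metabolites and GSH conjugates recovered by C18 solid-phase extraction and analysed by positive-ion ESI LC-MS/MS.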

The next data set relates to Liver microsome. Put plainly: Drug level in human liver microsomes treated with 50 uM phenethylisothiocyanate after 30 mins by ESI LC-MS/MS method. The note with it: 0.5 h. Summed up:
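Human liver microsomes (0.5 mg protein/ml) in 50 mM potassium phosphate pH 7.4, preincubated 5 min with 2 mM GSH. PEITC added to a final 50 µM with NADPH at a final 1.2 mM, then incubated 30 min at 37°C. Controls lacked NADPH. GSH conjugate recovered by C18 solid-phase extraction and analysed by positive-ion LC-MS/MS.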

Data set [2] deals with T1, Cytochrome P450 2E1. Put plainly: Retention time assessed as human CYP2E1-mediated compound formation using 50 uM phenethylisothiocyanate in presence of reductase and NADPH after 30 mins by LC-MS/MS method. The note with it: recombinant enzyme, 0.5 h. The method in brief: (§1)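 CYP2E1 (1 µM) and reductase (1 µM) reconstituted with lipid (100 µg/ml) and preincubated with 2 mM GSH. PEITC (final 50 µM) and NADPH (final 1.2 mM) then added, 30 min at 30°C; controls ran without NADPH. Products were taken up by C18 solid-phase extraction and analysed by positive-ion ESI LC-MS/MS, one full scan plus two data-dependent scans.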

Data set [3] concerns the target T1, Cytochrome P450 2E1. Put plainly: Inhibition of human CYP2E1 expressed in Escherichia coli MV1304 assessed as reduction in 7-EFC O-de-ethylation activity at 10 uM after 10 mins in presence of reductase by spectrofluorometry. Summed up: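 Reconstituted CYP2E1/reductase (1 µM each, 100 µg/ml DLPC, catalase, 50 mM K phosphate pH 7.4) incubated 10 min at 30°C with PIC at 0- to 100-fold molar excess; PIC in acetonitrile, 1% final. Aliquots diluted into secondary mix (0.1 mM 7-EFC, 0.2 mM NADPH, BSA) for 10 min; 7-HFC read at ex 410/em 510 nm. Three experiments in duplicate.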

The target in data set [4] is T1, Cytochrome P450 2E1. Put plainly: Inactivation of human CYP2E1 expressed in Escherichia coli MV1304 assessed as remaining heme level at 25 uM after dialysis by HPLC method. The method in brief:
(§2)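 CYP2E1 and reductase (1 µM each) reconstituted with DLPC (100 µg/ml) plus catalase in 50 mM K phosphate pH 7.4. Incubated 10 min at 30°C with 25 µM PEITC ± 1.2 mM NADPH; control had neither. Then dialysed overnight at 4°C against phosphate buffer with 20% glycerol and 0.1 mM EDTA. Read-outs: P450 by reduced CO difference spectrum (ε450 91 mM⁻¹cm⁻¹), heme by HPLC, and 7-EFC O-de-ethylation after re-adding lipid (50 µg/ml) ± fresh reductase (1 µM). Two experiments in duplicate.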

The target in data set [5] is T1, Cytochrome P450 2E1. Briefly: Inhibition of human CYP2E1 expressed in Escherichia coli MV1304 assessed as reduction in 7-EFC O-de-ethylation activity at 50 uM added 1 min before NADPH addition in presence of 1 mM GSH by spectrofluorometry. The note with it: TDE = time-dependent effect. The method in brief: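 Reconstituted CYP2E1/reductase (1 µM each, DLPC, catalase, pH 7.4 phosphate). Arms: 1.2 mM NADPH alone, with 50 µM PEITC, or with 50 µM PEITC plus 1 mM GSH. PEITC added 1 min before NADPH; incubation at 30°C. Residual 7-EFC O-de-ethylation measured at 0, 2, 4, 6 and 12 min by 7-HFC fluorescence.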

Data set [6] addresses T2, CYP2E1 (Homo sapiens, UniProt P05181). Briefly: Inactivation of human CYP2E1 expressed in Escherichia coli MV1304 assessed as remaining enzyme activity at 25 uM after dialysis by 7-EFC O-de-ethylation activity detection based spectrofluorometry. Conditions: probe 7-EFC (O-de-ethylation), read-out: Activity. The method in brief: as §2
Data set [7] concerns the target T2, CYP2E1. Put plainly: Inactivation of human CYP2E1 expressed in Escherichia coli MV1304 assessed as remaining enzyme activity at 25 uM in presence of 1.2 mM NADPH after dialysis in presence of fresh reductase by 7-EFC O-de-ethylation activity detection based spectrofluorometry. The note with it: probe 7-EFC (O-de-ethylation), read-out: Activity. The method in brief:
as §2

For data set [8], the target named is T1, Cytochrome P450 2E1. Briefly: Inactivation of human CYP2E1 expressed in Escherichia coli MV1304 assessed as remaining P450 level at 25 uM after dialysis by CO difference spectral method. Summed up: as §2
Data set [9] has as its target T1, Cytochrome P450 2E1. Put plainly: Inactivation of human CYP2E1 expressed in Escherichia coli MV1304 assessed as remaining heme level at 25 uM in presence of 1.2 mM NADPH after dialysis by HPLC method. The method in brief:
as §2

For data set [10], the target named is T2, CYP2E1. Put plainly: Inactivation of human CYP2E1 expressed in Escherichia coli MV1304 assessed as remaining enzyme activity at 25 uM in presence of 1.2 mM NADPH after dialysis by 7-EFC O-de-ethylation activity detection based spectrofluorometry. Conditions: probe 7-EFC (O-de-ethylation), read-out: Activity. The method in brief:
as §2

Data set [11] has as its target T1, Cytochrome P450 2E1. Put plainly: Drug metabolism assessed as human CYP2E1-mediated phenethylamine formation at 50 uM in presence of reductase and NADPH after 30 mins by LC-MS/MS method. The note with it: recombinant enzyme, 0.5 h. The method in brief:
as §1

Data set [12] concerns the target T1, Cytochrome P450 2E1. Briefly: Inhibition of human CYP2E1 expressed in Escherichia coli MV1304 assessed as partition ratio for enzyme inactivation. The method in brief: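 Reconstituted CYP2E1 (1 µM) with reductase (1 µM), 100 µg/ml DLPC and catalase, in 50 mM KPi pH 7.4. Incubated with increasing PEITC plus 1.2 mM NADPH for 10 min at 30°C until inactivation was complete. Residual 7-EFC O-de-ethylation was read by fluorescence (ex 410/em 510 nm). Percent activity remaining was plotted against PEITC:P450 molar ratio. The turnover number (r+1) was taken from the intercept of the regression lines. Mean of three experiments.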

Data set [13] has as its target T1, Cytochrome P450 2E1. Put plainly: Covalent binding to human CYP2E1 expressed in Escherichia coli MV1304 assessed as protein-adduct formation at 25 uM after 10 mins by ESI LC-MS/MS method. The method in brief:
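CYP2E1 (1 µM) reconstituted with lipid only (100 µg/ml), no reductase, incubated 10 min at 30°C; control received methanol. Samples (50 µl) analysed by ESI LC-MS/MS on a C18 reverse-phase column equilibrated with 35% acetonitrile/0.1% TFA. Protein envelopes deconvoluted to give the intact protein mass. Mean of two injections.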

For data set [14], the target named is T1, Cytochrome P450 2E1. Briefly: Drug metabolism assessed as human CYP2E1-mediated phenethylamine formation at 50 uM in presence of reductase and absence of NADPH after 30 mins by LC-MS/MS method. The note with it: recombinant enzyme, 0.5 h. The method in brief: as §1
Data set [15] has as its target T1, Cytochrome P450 2E1. Briefly: Inhibition of human CYP2E1 expressed in Escherichia coli MV1304 assessed as reduction in 7-EFC O-de-ethylation activity by spectrofluorometry. Summed up:
(§3)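 Primary mix: 1 µM CYP2E1, 1 µM reductase, 100 µg/ml DLPC and catalase in 50 mM K phosphate pH 7.4, with PEITC 0–50 µM (methanol 1% final). Started with 1.2 mM NADPH at 30°C and sampled at 0–5 min. Aliquots assayed for 10 min with 0.1 mM 7-EFC and 0.2 mM NADPH; fluorescence read at ex 410/em 510 nm. Inactivation kinetics from a double-reciprocal plot. Six experiments in duplicate.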

For data set [16], the target named is T2, CYP2E1. Put plainly: Inactivation of human CYP2E1 expressed in Escherichia coli MV1304 assessed as remaining enzyme activity at 25 uM after dialysis in presence of fresh reductase by 7-EFC O-de-ethylation activity detection based spectrofluorometry. The note with it: probe 7-EFC (O-de-ethylation), read-out: Activity. Summed up:
as §2

Data set [17] addresses T1, Cytochrome P450 2E1. Put plainly: Inactivation of human CYP2E1 expressed in Escherichia coli MV1304 assessed as remaining P450 level at 25 uM in presence of 1.2 mM NADPH after dialysis by CO difference spectral method. The method in brief:
as §2

The target in data set [18] is T2, CYP2E1. Put plainly: (§4) Inhibition of human CYP2E1 expressed in Escherichia coli MV1304 assessed as reduction in 7-EFC O-de-ethylation activity by spectrofluorometry based double reciprocal plot. Conditions: human, probe 7-EFC (O-de-ethylation). The method in brief:
(§5)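 Reconstituted CYP2E1 (1 µM) with reductase (1 µM), 100 µg/ml DLPC and catalase, in 50 mM KPi pH 7.4. PEITC 0–50 µM was added (1% methanol final) and the reaction started with 1.2 mM NADPH at 30°C. Aliquots taken at 0–5 min were assayed for 10 min with 0.1 mM 7-EFC and 0.2 mM NADPH; 7-HFC fluorescence was read. Inactivation rates were analysed by double-reciprocal plot. Six experiments, each in duplicate.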

In data set [19] the target is T1, Cytochrome P450 2E1. The data set is described as §4. The method in brief: as §5
The target of data set [20] is T1, Cytochrome P450 2E1. Briefly: Inhibition of human CYP2E1 expressed in Escherichia coli MV1304 assessed as reduction in 7-EFC O-de-ethylation activity in absence of cytochrome b5 by spectrofluorometry. Summed up: as §3

T1 sequence (P05181 whole entry): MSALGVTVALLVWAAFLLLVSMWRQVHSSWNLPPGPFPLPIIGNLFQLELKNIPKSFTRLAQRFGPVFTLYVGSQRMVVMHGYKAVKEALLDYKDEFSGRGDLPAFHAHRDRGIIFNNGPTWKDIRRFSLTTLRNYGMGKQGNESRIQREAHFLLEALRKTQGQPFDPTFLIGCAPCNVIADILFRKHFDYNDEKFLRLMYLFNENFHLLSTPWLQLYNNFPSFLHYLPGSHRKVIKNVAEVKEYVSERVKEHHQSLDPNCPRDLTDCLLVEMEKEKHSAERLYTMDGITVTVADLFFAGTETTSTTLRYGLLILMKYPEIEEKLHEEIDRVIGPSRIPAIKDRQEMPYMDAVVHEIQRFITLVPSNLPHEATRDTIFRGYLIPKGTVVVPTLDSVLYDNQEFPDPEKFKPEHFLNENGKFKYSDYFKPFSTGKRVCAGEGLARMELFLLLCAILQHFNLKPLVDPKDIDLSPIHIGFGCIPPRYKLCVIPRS
T2 sequence (P05181 whole entry): as above

For the compound `N[C@@H](CCC(=O)N[C@@H](CSC(=O)NCCc1ccccc1)C(=O)NCC(=O)O)C(=O)O`, the Drug metabolism entry at Cytochrome P450 2E1 [1] and in the data set with Liver microsome was “metabolite_detected” each time.

As for `N[C@@H](CCC(=O)N[C@@H](CSC(=S)NCCc1ccccc1)C(=O)NCC(=O)O)C(=O)O`, the Drug metabolism result on Cytochrome P450 2E1 [1] is “metabolite_detected”. The Retention_time at Cytochrome P450 2E1 [2] amounted to 16.7 min.

Regarding `O=C=NCCc1ccccc1` [PHENETHYL ISOCYANATE], the “inhibition (INH)” value at Cytochrome P450 2E1 [3] is “Not Active”.

Regarding `NCCc1ccccc1` [PHENETHYLAMINE], the Retention_time on Cytochrome P450 2E1 [2] is 12.7 min.

As for `S=C=NCCc1ccccc1` [PHENETHYLISOTHIOCYANATE], the Activity at Cytochrome P450 2E1 [4] is 100%; on Cytochrome P450 2E1 [8] it was 93%; on Cytochrome P450 2E1 [9] it was 64%; on Cytochrome P450 2E1 [13], “Not Active”; at Cytochrome P450 2E1 [17], 42%. The “inhibition (INH)” value at Cytochrome P450 2E1 [5] is “tde”; at Cytochrome P450 2E1 [15], “Dose-dependent effect and tde”; on Cytochrome P450 2E1 [20] it was “Active”. The activity at 25 µM at CYP2E1 [6] was determined as 82%; at CYP2E1 [7] it was 26%; on CYP2E1 [10], 27%; at CYP2E1 [16], 85%. For the same compound, the Drug metabolism entry was “metabolite_detected” on Cytochrome P450 2E1 [11] and “metabolite_not_detected” at Cytochrome P450 2E1 [14]. Further, the Ratio on Cytochrome P450 2E1 [12] came to 12. Also, on CYP2E1 [18], the kinact is 0.00383 s⁻¹. Besides, the Ki at Cytochrome P450 2E1 [19] amounted to 11 µM.
